Reference: publication PMC3878182 (Xenobiotica; the fate of foreign compounds in biological …, 2013)

What was measured:
[1] = test system: hippocampal slice cultures; experiment: LDH release in hippocampal slice cultures; assay type: cell-based, Sprague Dawley rats (PND4 pups); conditions: PCB 136 ≤ 5 μM for 14 d
How it was run: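 Hippocampi from PND4 pups of timed-pregnant Sprague Dawley rats were cultured as slices. From 5 DIV, racemic test compound or vehicle (0.1 % DMSO) was added to 1 mL medium, renewed every 2 days for 14 days. LDH release was measured with a membrane-integrity fluorescence kit. Mean ± SEM, n = 2 wells per group.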

[2] = test system: hippocampal tissue slices; experiment: PCB 136 levels in hippocampal tissue slice cultures relative to medium; assay type: in vitro ADME, Sprague Dawley rats (PND4 pups); conditions: for Medium-to-tissue slice ratio of PCB 136: day 14
How it was run: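 Hippocampi from PND4 rat pups were cultured as slices. From 5 DIV, racemic test compound (5 μM; vehicle 0.1% DMSO) was added to 1 mL medium per well, renewed every 2 days for 14 days. Medium from each change and slices at day 14 were stored at −20 °C and analysed. The medium-to-slice ratio was taken at day 14.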

[3] = test system: liver tissue slices; experiment: Formation of hydroxylated PCB 136 metabolites in liver tissue slices; assay type: in vitro ADME, Sprague-Dawley rats; conditions: for ΣOH-PCB as percent of PCB 136: PCB 136 5 μM (10 nmol), 2 h, slices plus medium
[4] = test system: hippocampal slice cultures; experiment: Propidium iodide; assay type: cell-based, Sprague Dawley rats (PND4 pups)
[5] = test system: ryanodine receptor (RyR); conditions: ref Pessah et al., 2006; cited from earlier work
[6] = test system: liver tissue slices; experiment: PCB 136 levels and partitioning in liver tissue slice incubations; assay type: in vitro ADME, Sprague-Dawley rats
How it was run: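 Two liver slices were placed in 2 mL K-H buffer and given test compound (final 5 μM; 10 nmol per incubation; DMSO) for 2 h at 37 °C, 5% CO2/95% air. Slices were washed in cold buffer and homogenized. Medium and homogenate were quantified by GC-63Ni-μECD (DB1-MS column); calibration was linear over 1–1000 ng/mL. Slice levels are per mg protein and as % of dose. n=2 or 3 animals, triplicate incubations, mean ± SD.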

[7] = test system: liver tissue slices; experiment: Liver slice viability; assay type: cell-based, Sprague-Dawley rats
How it was run: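 Liver slices came from adult rats, either naive or pretreated with PB or DEX, taken 24 h after the last dose into cold Krebs-Henseleit buffer, pH 7.5. Two slices per vial in 2 mL buffer received test compound (final 5 μM) or DMSO, 2 h, 37 °C, 5 % CO2/95 % air. LDH in medium and homogenate gave % release = A1×D1/(A1×D1+A2×D2); viable was <30 %.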

[8] = test system: CYP1A2; experiment: Hepatic P450 transcript levels; assay type: in vivo, Sprague-Dawley rats; conditions: liver slices from male rats
[9] = Effect of inducer treatment on body and liver weights of rats; assay type: in vivo, Sprague-Dawley rats; conditions: i.p. inducer treatment
[10] = test system: CYP3A2; experiment: Hepatic P450 transcript levels; assay type: in vivo, Sprague-Dawley rats; conditions: liver slices from male rats
[11] = DEX-treated female rats, PCB 136 5 μM (10 nmol), 2 h, 37°C
[12] = DEX-treated male rats, PCB 136 5 μM (10 nmol), 2 h, 37°C
[13] = PB-treated female rats, PCB 136 5 μM (10 nmol), 2 h, 37°C
[14] = PB-treated male rats, PCB 136 5 μM (10 nmol), 2 h, 37°C
[15] = naïve control (CTL) female rats, PCB 136 5 μM (10 nmol), 2 h, 37°C
[16] = naïve control (CTL) male rats, PCB 136 5 μM (10 nmol), 2 h, 37°C

With `Clc1ccc(Cl)c(-c2c(Cl)ccc(Cl)c2Cl)c1Cl` [PCB 136, 2,2′,3,3′,6,6′-hexachlorobiphenyl] the “LDH release relative to vehicle controls” value [1] was “did not significantly alter LDH release”, the “PCB 136 in slices as percent of the PCB 136 (1.8 μg) added on day 12” value ([2]; female pups) was 1.5 ± 0.8% and the “Average PCB 136 amount associated with the tissue slices” value ([2]; female pups, after 14 days) was 27 ± 15 ng. The “Medium-to-tissue slice ratio of PCB 136” value ([2]; female pups) was 24 ± 8, the “PCB 136 in slices as percent of total PCB dose added” value ([2]; female pups, total dose 12.6 μg) was 0.2% and the “PCB 136 in slices as percent of the PCB 136 (1.8 μg) added on day 12” value ([2]; male pups) was 1.8 ± 0.3%. For the same compound, the “PCB 136 amount associated with tissue slices” value ([2]; male pups, after 14 days) was 32 ± 6 ng, the “Medium-to-tissue slice ratio of PCB 136” value ([2]; male pups) was 26 ± 10 and the “PCB 136 in slices as percent of total PCB dose” value ([2]; male pups, total dose 12.6 μg) was 0.3%. For the same compound, the “Average PCB 136 concentration in the incubation medium” value ([2]; slice cultures from female pups, 5 μM racemic PCB 136, 14 days) was 830 ± 80 ng/mL, the “Average PCB 136 levels in the incubation medium” value ([2]; slice cultures from male pups, 5 μM racemic PCB 136, 14 days) was 570 ± 220 ng/mL and the “ΣOH-PCB as percent of PCB 136” value ([3]; DEX-treated female rats) was 2.7 ± 1.3%. The “ΣOH-PCB as percent of PCB 136” value ([3]; PB-treated female rats) was 5.3 ± 1.1%, the “ΣOH-PCB as percent of PCB 136” value ([3]; PB-treated male rats) was 11 ± 2.7% and the “Percent of total PCB 136 metabolized to OH-PCBs” value ([3]; liver slices from female rats, within 2 h) was ≤ 5%. For the same compound, the “Percent of total PCB converted to OH-PCBs” value ([3]; liver slices from male rats) was “at least 11%”, the “ΣOH-PCB as percent of PCB 136” value ([3]; naïve control (CTL) male rats) was 1.1 ± 0.4% and the “PI uptake (confocal images)” value ([4]; PCB 136 at 5 μM for 14 days vs vehicle) was “no significant differences”. The PI uptake ([4]; racemic PCB 136 at 5 or 10 μM, 3 d exposure from 5 DIV, vs vehicle) was “had no significant effect on PI uptake”, the “RyR activity / sensitization” value [5] was “RyR active” and the “PCB 136 in medium” value [6, 11] was 6.7 ± 0.7 nmol. The “PCB 136 in tissue slices” value [6, 11] was 2.1 ± 0.3 nmol, the “PCB 136 in tissue slices” value ([6]; DEX-treated female rats, PCB 136 5 μM, 2 h) was 42 ± 14 ng/mg protein and the “PCB 136 in medium” value [6, 12] was 5.7 ± 0.3 nmol. For the same compound, the “PCB 136 in tissue slices” value [6, 12] was 1.8 ± 0.4 nmol, the “PCB 136 in tissue slices” value ([6]; DEX-treated male rats, PCB 136 5 μM, 2 h) was 27 ± 7 ng/mg protein and the “PCB 136 in medium” value [6, 13] was 9.5 ± 0.5 nmol. The “PCB 136 in tissue slices” value [6, 13] was 2.5 ± 0.4 nmol, the “PCB 136 in tissue slices” value ([6]; PB-treated female rats, PCB 136 5 μM, 2 h) was 53 ± 10 ng/mg protein and the “PCB 136 in medium” value [6, 14] was 8.6 ± 0.4 nmol. The “PCB 136 in tissue slices” value [6, 14] was 1.3 ± 0.3 nmol, the “PCB 136 in tissue slices” value ([6]; PB-treated male rats, PCB 136 5 μM, 2 h) was 21 ± 6 ng/mg protein and the “Percent of total PCB 136 associated with liver tissue slices” value ([6]; both sexes, all treatment groups) was 13–25%. For the same compound, the “PCB 136 in tissue slices as percent of total PCB 136 dose added” value ([6]; female liver slices, 2 h) was 21–25%, the “PCB 136 in tissue slices as percent of total PCB 136 dose” value ([6]; male liver slices, 2 h) was 13–23% and the “PCB 136 in medium” value [6, 15] was 8.5 ± 0.1 nmol. The “PCB 136 in tissue slices” value [6, 15] was 2.4 ± 0.5 nmol, the “PCB 136 in tissue slices” value ([6]; naïve control (CTL) female rats, PCB 136 5 μM, 2 h) was 45 ± 15 ng/mg protein and the “PCB 136 in medium” value [6, 16] was 6.3 ± 0.3 nmol. The “PCB 136 in tissue slices” value [6, 16] was 2.3 ± 0.1 nmol, the “PCB 136 in tissue slices” value ([6]; naïve control (CTL) male rats, PCB 136 5 μM, 2 h) was 33 ± 5 ng/mg protein and the “Acute toxicity to liver slices” value ([7]; 2 h incubation with PCB 136 at 5 μM) was “not acutely toxic”. For the same compound, the “LDH release to the medium” value ([7]; all slices used in the PCB 136 metabolism experiments, 2 h incubation) was 13.2 ± 6.6% and the LDH release ([7]; slices treated with PCB 136 5 μM, 2 h) was 13.1 ± 6.6%.
In the case of `CCC1(c2ccccc2)C(=O)NC(=O)NC1=O` [Phenobarbital (PB), phenobarbital], the “CYP1A2 transcript level vs CTL” value [8] is reported as “not changed”, the Liver weight ([9]; female rats) is reported as 10.1 ± 0.4 g and the “Liver-to-final body weight ratio” value ([9]; female rats) is reported as 4.5 ± 0.2. For the same compound, the “Percent change in body weight” value ([9]; female rats) was 5.5 ± 1.3%, the Liver weight ([9]; male rats) was 16.0 ± 2.0 g and the “Liver-to-final body weight ratio” value ([9]; male rats) was 5.3 ± 0.9. For the same compound, the “Percent change in body weight” value ([9]; male rats) was −2.0 ± 7.0% and the “CYP3A2 transcript level vs CTL” value [10] was “significantly induced by DEX but not PB”.
